Activity calls are given as the source filed them. The calls are words filed in the database; no cut-off is given here.
Experiments:
Format in all cases: functional, cell-based
[1] = Cytotoxicity against human EC9706 cells after 72 hrs by SRB assay; conditions: EC9706, 72 h
Method in brief: (§1)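 Cells in DMEM with 10% FBS and 1% penicillin/streptomycin; log-phase cells trypsinized and seeded at 5000 cells/well. DMSO stocks diluted 1000-fold in medium (<0.1% DMSO); final 100 down to 1.5625 μM in twofold steps, 72 h. Fixed with 50% TCA, stained 0.4% SRB, solubilized in 10 mM Tris base pH 10.5, OD 515 nm; IC50 calculated.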

PC-3 = test: Cytotoxicity against human PC3 cells after 72 hrs by SRB assay; conditions: PC-3, 72 h; method in brief: as §1
[2] = Cytotoxicity against human EC109 cells after 72 hrs by SRB assay; conditions: ECa-109, 72 h; method in brief: as §1
MGC-803 [3] = test: Cytotoxicity against human MGC803 cells after 72 hrs by SRB assay; conditions: MGC-803, 72 h; method in brief: as §1
MGC-803 [4] = test: Cytotoxicity against human L-NAC-pretreated MGC803 cells incubated 2 hr post-L-NAC addition measured after 72 hrs by SRB assay
Method in brief: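 MGC-803 cells in DMEM/10% FBS, seeded 5000 cells/well, preincubated with or without 5 mM L-NAC (ROS scavenger) for 2 h before compound addition. Compound final 100 to 1.5625 μM (twofold series, <0.1% DMSO), 72 h. SRB readout after TCA fixation, OD 515 nm; IC50 (50% cell death) calculated.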

SMILES	IC50 [1] [µM]	IC50 (PC-3) [µM]	IC50 [2] [µM]	IC50 (MGC-803 [3]) [µM]	Activity (MGC-803 [4])
COc1cc(OCC2CO2)c(C(=O)c2ccc(OCC3CO3)cc2)c(O[C@@H]2O[C@H](CO)[C@@H](O)[C@H](O)[C@H]2O)c1 (stereo partly drawn)	> 100	> 100	> 100	> 100	–
COc1cc(O)c(C(=O)c2ccc(O)cc2)c(O[C@@H]2O[C@H](CO)[C@@H](O)[C@H](O)[C@H]2O)c1 [MAHKOSIDE A]	> 100	> 100	> 100	> 100	–
COc1cc(OC(C)=O)c(C(=O)c2ccc(OC(C)=O)cc2)c(O[C@@H]2O[C@H](COC(C)=O)[C@@H](OC(C)=O)[C@H](OC(C)=O)[C@H]2OC(C)=O)c1	86.1	34.1	50.7	47.3	–
COc1cc(OCCCN2CCCCC2)c(C(=O)c2ccc(OCc3ccccc3)cc2)c(OCc2ccccc2)c1	4.97	3.47	5.14	3.12	Active
COc1cc(OC(=O)c2ccc(Cl)cc2)c(C(=O)c2ccc(OC(=O)c3ccc(Cl)cc3)cc2)c(O[C@@H]2O[C@H](COC(=O)c3ccc(Cl)cc3)[C@@H](OC(=O)c3ccc(Cl)cc3)[C@H](OC(=O)c3ccc(Cl)cc3)[C@H]2OC(=O)c2ccc(Cl)cc2)c1	> 100	> 100	> 100	> 100	–
COc1cc(OC)c(C(=O)c2ccc(O)cc2)c(O[C@@H]2O[C@H](CO)[C@@H](O)[C@H](O)[C@H]2O)c1	> 100	> 100	> 100	> 100	–
CCOc1ccc(C(=O)c2c(OCC)cc(OC)cc2O[C@@H]2O[C@H](CO)[C@@H](O)[C@H](O)[C@H]2O)cc1	> 100	> 100	> 100	> 100	–
COc1cc(OC(=O)c2ccccc2)c(C(=O)c2ccc(OC(=O)c3ccccc3)cc2)c(O[C@@H]2O[C@H](COC(=O)c3ccccc3)[C@@H](OC(=O)c3ccccc3)[C@H](OC(=O)c3ccccc3)[C@H]2OC(=O)c2ccccc2)c1	> 100	> 100	> 100	> 100	–
COc1cc(O)c(C(=O)c2ccc(O)cc2)c(O[C@@H]2O[C@H](COC(C)=O)[C@@H](O)[C@H](O)[C@H]2O)c1 [MAHKOSIDE B]	> 100	> 100	> 100	> 100	–
COc1ccc(COc2ccc(C(=O)c3c(OCc4ccc(OC)cc4)cc(OC)cc3O[C@@H]3O[C@H](CO)[C@@H](O)[C@H](O)[C@H]3O)cc2)cc1	20.5	11.7	17.1	28.2	–
CCCC(=O)OC[C@H]1O[C@@H](Oc2cc(OC)cc(OC(=O)CCC)c2C(=O)c2ccc(OC(=O)CCC)cc2)[C@H](OC(=O)CCC)[C@@H](OC(=O)CCC)[C@@H]1OC(=O)CCC	> 100	> 100	> 100	> 100	–
COc1cccc(COc2ccc(C(=O)c3c(OCc4cccc(OC)c4)cc(OC)cc3O[C@@H]3O[C@H](CO)[C@@H](O)[C@H](O)[C@H]3O)cc2)c1	20.9	6.92	12.3	18.4	–
COc1cc(OCc2ccccc2)c(C(=O)c2ccc(OCc3ccccc3)cc2)c(O[C@@H]2O[C@H](CO)[C@@H](O)[C@H](O)[C@H]2O)c1	41.1	28.9	22.7	44.3	–
CCCCOc1ccc(C(=O)c2c(OCCCC)cc(OC)cc2O[C@@H]2O[C@H](CO)[C@@H](O)[C@H](O)[C@H]2O)cc1	41.8	32	29	49.2	–
COc1cc(O)c(C(=O)c2ccc(OCc3ccccc3)cc2)c(OCc2ccccc2)c1	> 100	> 100	> 100	> 100	–
C=CCOc1ccc(C(=O)c2c(OCC=C)cc(OC)cc2O[C@@H]2O[C@H](CO)[C@@H](O)[C@H](O)[C@H]2O)cc1	> 100	> 100	> 100	> 100	–
COc1cc(OCCCBr)c(C(=O)c2ccc(OCc3ccccc3)cc2)c(OCc2ccccc2)c1	> 100	> 100	> 100	> 100	–
COc1cc(OCCCBr)c(C(=O)c2ccc(OCCCBr)cc2)c(O[C@@H]2O[C@H](CO)[C@@H](O)[C@H](O)[C@H]2O)c1	31.3	40	23.1	53.8	–
